Laboratory results published in the array DNA melting data of Ke et al. (doi:10.1101/2024.01.08.574731).

Experiments:
[1] = folding enthalpy; higher = less favourable; fluorescence melt of hairpins on a sequencing array, two-state fit; conditions: sodium 0.088 M
Method in brief: (§1)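 Melting temperature and folding enthalpy were obtained by bootstrapped two-state fitting. Fits used Cy3 fluorescence of library hairpins with annealed Cy3 and quencher oligos on a sequenced MiSeq flow cell, imaged in 50 mM Na-HEPES pH 8.0, 25 mM NaCl in 2.5 °C steps up to 60 °C and normalised to pre-quench Cy3 and control constructs. Four replicates were combined by inverse-variance weighting, and fitted temperatures were raised by 9.35 °C to match UV melts.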

[2] = melting temperature; fluorescence melt of hairpins on a sequencing array, two-state fit, raised by 9.35 °C to match UV melts; conditions: sodium 0.088 M
Method in brief: as §1

Sequence | folding enthalpy [1] | Tm [2]
GCTCCGCGAAAGCGAGGC ((..(((....)))..)) | -60.3 kJ/mol | 55.6 °C
GCTCCGCGAAAGCGTAGC (((.(((....))).))) | -137 kJ/mol | 51.8 °C
GCTCCGCGAAAGCTGAGC ((((.((....)).)))) | -135 kJ/mol | 61.1 °C
GCTCCTGCGAAAGCAAGC (((..(((....)))))) | -37.9 kJ/mol | 26.7 °C
GCTCCTGGAAACAGGGGC ((.((((....)))).)) | -166 kJ/mol | 57.4 °C
GCTCGACGAAAGTCAAGC (((.(((....))).))) | -116 kJ/mol | 51.8 °C
GCTCGAGAAATCGAGC ((((((....)))))) | -156 kJ/mol | 66.5 °C
GCTCGAGGAAACTCGGGC ((.((((....)))).)) | -163 kJ/mol | 59.9 °C
GCTCGATCGAAAGATAGC (((..(((....)))))) | -49 kJ/mol | 28.1 °C
GCTCGCACGAAAGTGAGC (((..(((....)))))) | -88.7 kJ/mol | 49.6 °C
GCTCGCCCGAAAGGGAGC (((..(((....)))))) | -70.2 kJ/mol | 48.4 °C
GCTCGCGAAAGCGATAGC ((((((....)))..))) | -60.1 kJ/mol | 50.3 °C
GCTCGCGAAAGCGCAGC ((((((....))).))) | -82.2 kJ/mol | 54.4 °C
GCTCGCGAAAGCGGAGC ((((((....))).))) | -95.7 kJ/mol | 67.9 °C
GCTCGCGAAAGCGGTAGC ((((((....)))..))) | -64.4 kJ/mol | 51 °C
GCTCGCGGAAACGCGAAC (.(((((....))))).) | -47.1 kJ/mol | 48.9 °C
GCTCGGCCGAAAGGCAGC (((..(((....)))))) | -36.7 kJ/mol | 55.6 °C
GCTCGGCGAAAGCCAGC (((.(((....)))))) | -72.8 kJ/mol | 62.9 °C
GCTCGGCGAAAGCCATGC ((..(((....)))..)) | -44.9 kJ/mol | 49.8 °C
GCTCGGCGAAAGCCTTGC ((..(((....)))..)) | -47.7 kJ/mol | 50.2 °C
GCTCGGCGAAAGCGGGGC ((.(.((....)).).)) | -86 kJ/mol | 61.1 °C
GCTCGGCGAAAGCGGTGC ((.(.((....)).).)) | -54.2 kJ/mol | 57.6 °C
GCTCGGCGAAAGCGTAGC (((..((....))..))) | -53.8 kJ/mol | 39.3 °C

Sequence | folding enthalpy [1] | Tm [2]
GCTCGGCGAAAGCTGCGC ((.(.((....)).).)) | -72.7 kJ/mol | 56.2 °C
GCTCGGCGAAAGCTGTGC ((.(.((....)).).)) | -64.3 kJ/mol | 60.2 °C
GCTCGGGGAAACTCGGGC ((.((.(....).)).)) | -109 kJ/mol | 46.6 °C
GCTCGGTCGAAAGACAGC (((..(((....)))))) | -51.5 kJ/mol | 41.2 °C
GCTCGTCGAAAGACAAGC (((.(((....))).))) | -103 kJ/mol | 49.5 °C
GCTCTAGAAATAGAGC ((((((....)))))) | -143 kJ/mol | 50.9 °C
GCTCTCGAAAGAGAGAGC ((((((....)))..))) | -81.7 kJ/mol | 57.2 °C
GCTCTCGAAAGAGCAGC ((((((....))).))) | -64.4 kJ/mol | 48.2 °C
GCTCTCGAAAGAGCGAGC ((((((....)))..))) | -63.3 kJ/mol | 49.3 °C
GCTCTCGAAAGAGGAGC ((((((....))).))) | -122 kJ/mol | 50.6 °C
GCTCTCGAAAGAGGCAGC ((((((....)))..))) | -64.7 kJ/mol | 42.3 °C
GCTCTCGGAAACGAAAGC (((.(((....))).))) | -119 kJ/mol | 39.4 °C
GCTCTGACGAAAGTCAGC (((..(((....)))))) | -31.3 kJ/mol | 31.3 °C
GCTCTGCGAAAGCATGGC ((..(((....)))..)) | -81.8 kJ/mol | 40.1 °C
GCTCTGCGAAAGCGGCGC ((.(.((....)).).)) | -72.1 kJ/mol | 50.5 °C
GCTCTGCGAAAGCTGCGC ((.(.((....)).).)) | -76.9 kJ/mol | 44.2 °C
GCTCTGCGAAAGCTGGGC ((.(.((....)).).)) | -89.7 kJ/mol | 54.3 °C
GCTCTGGAAACAGAGC ((((((....)))))) | -156 kJ/mol | 62.2 °C
GCTCTGGGAAACCAAAGC (((.(((....))).))) | -99.1 kJ/mol | 35.5 °C
GCTCTGGGAAACCGGAGC ((((.((....)).)))) | -221 kJ/mol | 57.2 °C
GCTCTGGGAAACTAGGGC ((.((.(....).)).)) | -116 kJ/mol | 36.5 °C
GCTCTGTCGAAAGACAGC (((..(((....)))))) | -36.1 kJ/mol | 36.5 °C
GCTCTTCGAAAGAAAGC (((.(((....)))))) | -86.1 kJ/mol | 36.1 °C

Sequence | folding enthalpy [1] | Tm [2]
GCTCTTGGAAACAAGAAC (.(((((....))))).) | -68.1 kJ/mol | 31.4 °C
GCTGAACGAAAGTTAAGC (((.(((....))).))) | -132 kJ/mol | 50.6 °C
GCTGAACGAAAGTTGAGC (((.(((....))).))) | -132 kJ/mol | 48.7 °C
GCTGACGAAAGTCAAAGC ((((((....)))..))) | -74.9 kJ/mol | 48.7 °C
GCTGACGAAAGTCAAGC ((((((....))).))) | -120 kJ/mol | 56.3 °C
GCTGACGAAAGTCATAGC ((((((....)))..))) | -66.7 kJ/mol | 47.1 °C
GCTGACGAAAGTCGGAGC ((((((....)))..))) | -69 kJ/mol | 45.7 °C
GCTGACGAAAGTCGTAGC ((((((....)))..))) | -90.5 kJ/mol | 47.1 °C
GCTGACGAAAGTCTAAGC ((((((....)))..))) | -80.1 kJ/mol | 47.1 °C
GCTGACGCGAAAGCGAGC (((..(((....)))))) | -58.1 kJ/mol | 47.1 °C
GCTGACGGAAACATCAGC (((((.(....).))))) | -147 kJ/mol | 44.3 °C
GCTGACGGAAACGCCAAC (.((.((....)).)).) | -59 kJ/mol | 25.9 °C
GCTGACTCGAAAGAGAGC (((..(((....)))))) | -61.1 kJ/mol | 31.6 °C
GCTGAGCGAAAGCACGGC ((.(.((....)).).)) | -90 kJ/mol | 56.8 °C
GCTGAGCGAAAGCATAGC (((..((....))..))) | -78.9 kJ/mol | 50 °C
GCTGAGCGAAAGCTGTGC ((..(((....)))..)) | -74.5 kJ/mol | 45.5 °C
GCTGAGGCGAAAGCCAGC (((..(((....)))))) | -93.3 kJ/mol | 52.8 °C
GCTGAGGGAAACCTCAAC (.(((((....))))).) | -79.2 kJ/mol | 36.6 °C
GCTGATCCGAAAGGAAGC (((..(((....)))))) | -75.4 kJ/mol | 39 °C
GCTGATCGAAAGATAAGC (((.(((....))).))) | -147 kJ/mol | 49.5 °C
GCTGATCGAAAGATGAGC (((.(((....))).))) | -135 kJ/mol | 48 °C
GCTGATGAAAATCAGC ((((((....)))))) | -150 kJ/mol | 60.6 °C
GCTGATGCGAAAGCAAGC (((..(((....)))))) | -81.1 kJ/mol | 43.5 °C

Sequence | folding enthalpy [1] | Tm [2]
GCTGATGGAAACATCAAC (.(((((....))))).) | -87.7 kJ/mol | 36 °C
GCTGATGGAAACGTCAGC (((((.(....).))))) | -169 kJ/mol | 53.3 °C
GCTGCCACGAAAGTGAGC (((..(((....)))))) | -54.9 kJ/mol | 50.2 °C
GCTGCCCGAAAGGGTAGC (((.(((....))).))) | -170 kJ/mol | 69 °C
GCTGCCGAAAGGCAAAGC ((((((....)))..))) | -61.9 kJ/mol | 57.1 °C
GCTGCCGAAAGGCTCAGC ((((((....)))..))) | -62.7 kJ/mol | 44.4 °C
GCTGCCGGAAACAGCAGC (((((.(....).))))) | -143 kJ/mol | 53.8 °C
GCTGCCGGAAACGGTGGC ((..(((....)))..)) | -167 kJ/mol | 55.1 °C
GCTGCGACGAAAGTCAGC (((..(((....)))))) | -56 kJ/mol | 51.4 °C
GCTGCGCGAAAGCACCGC ((.(.((....)).).)) | -89.6 kJ/mol | 41.3 °C
GCTGCGCGAAAGCCTAGC (((..((....))..))) | -65.6 kJ/mol | 42.4 °C
GCTGCGCGAAAGCTCAGC ((((.((....)).)))) | -148 kJ/mol | 64.4 °C
GCTGCTGCGAAAGCAAGC (((..(((....)))))) | -49 kJ/mol | 54.1 °C
GCTGCTGGAAACAGTGGC ((..(((....)))..)) | -168 kJ/mol | 47.6 °C
GCTGCTGGAAACGGTAGC (((.(.(....).).))) | -131 kJ/mol | 41.3 °C
GCTGGAGGAAACTCTGGC ((..(((....)))..)) | -117 kJ/mol | 41.6 °C
GCTGGCCGAAAGGCAGC (((.(((....)))))) | -86.1 kJ/mol | 65.8 °C
GCTGGCCGAAAGGCGAGC (((.(((....))).))) | -110 kJ/mol | 66.5 °C
GCTGGCGAAAGCCACAGC ((((((....)))..))) | -58.2 kJ/mol | 49.5 °C
GCTGGCGAAAGCCAGAGC ((((((....)))..))) | -41.5 kJ/mol | 63.3 °C
GCTGGCGAAAGCCTAAGC ((((((....)))..))) | -69 kJ/mol | 51.5 °C
GCTGGCGGAAACGTCAGC ((((.((....)).)))) | -181 kJ/mol | 61.2 °C
